Among the data in ChEMBL document CHEMBL1143914, “Synthesis and cytotoxic activity of diosgenyl saponin analogues” (Bioorg Med Chem, 2008) are IC50 and Activity values, retold here.

As usually defined, the IC50 is the midpoint of a concentration-inhibition curve.

Common to all, as to assay type: functional, cell-based
Assay [1] relates to SK-N-SH. In words: Cytotoxicity against human SK-N-SH cells after 72 hrs by MTT assay. The method, boiled down:
(§1)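 Cells grown in DMEM with 10% FBS at 37 °C, 5% CO2. 2000 cells per well in 96-well plates, allowed to adhere. Compounds were dissolved in DMSO, diluted in medium and added at 0–30 µM, 8 wells per concentration, for 72 h. MTT at 0.5 mg/mL for 4 h, then DMSO solubilization and absorbance at 490 nm. IC50 from concentration plots; at least 2 independent assays.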
On the technique in general: Tetrazolium dyes change colour on reduction, which living cells bring about.

The subject of assay [2] is MCF7. In words: Cytotoxicity against human MCF7 cells after 72 hrs by MTT assay. The conditions noted are these: MCF7, 72 h. The method, boiled down:
as §1

A further assay concerns HeLa. In words: Cytotoxicity against human HeLa cells after 72 hrs by MTT assay. The method, boiled down:
as §1

Assay [3] has as its system SK-N-SH. In words: Cell cycle arrest in human SK-N-SH cells assessed as G1 phase accumulation.
The subject of assay [4] is MCF7. In words: Cell cycle arrest in human MCF7 cells assessed as G2 phase accumulation.

Each structure is given as a SMILES string. The source made the active and inactive calls. No cut-off for these calls is given here.

For the compound `C[C@@H]1CC[C@@]2(OC1)O[C@H]1C[C@H]3[C@@H]4CC=C5C[C@@H](O[C@H]6O[C@@H](CO)[C@H](O)[C@@H](O)[C@@H]6NC(=O)CCCCC(=O)N[C@H]6[C@H](O[C@H]7CC[C@@]8(C)C(=CC[C@H]9[C@@H]%10C[C@@H]%11O[C@]%12(CC[C@@H](C)CO%12)[C@@H](C)[C@@H]%11[C@@]%10(C)CC[C@@H]98)C7)O[C@H](CO)[C@@H](O)[C@@H]6O)CC[C@]5(C)[C@H]4CC[C@]3(C)[C@H]1[C@@H]2C`, the figures for the half-inhibitory concentration (IC50) in the assay with SK-N-SH [1], in the assay with MCF7 [2] and in the assay on HeLa were 19.5 µM, 19.2 µM and above 20 µM, respectively.

Turning to `CC(=O)N[C@H]1[C@H](O[C@H]2CC[C@@]3(C)C(=CC[C@H]4[C@@H]5C[C@@H]6O[C@]7(CC[C@@H](C)CO7)[C@@H](C)[C@@H]6[C@@]5(C)CC[C@@H]43)C2)O[C@H](CO)[C@@H](O)[C@@H]1O`, the IC50 worked out at 11.6 µM in the assay on SK-N-SH [1], 18.3 µM in the assay with MCF7 [2] and 21.5 µM in the assay on HeLa.

Take `CC(=O)N[C@@H](C)C(=O)N[C@H]1[C@H](O[C@H]2CC[C@@]3(C)C(=CC[C@H]4[C@@H]5C[C@@H]6O[C@]7(CC[C@@H](C)CO7)[C@@H](C)[C@@H]6[C@@]5(C)CC[C@@H]43)C2)O[C@H](CO)[C@@H](O)[C@@H]1O`: the concentration for half-maximal inhibition (IC50) in the assay with SK-N-SH [1] came to 15.3 µM; with MCF7 [2], 11 µM; in the assay on HeLa, 20 µM.

Take `C[C@@H]1CC[C@@]2(OC1)O[C@H]1C[C@H]3[C@@H]4CC=C5C[C@@H](O[C@@H]6O[C@H](CO)[C@@H](O)[C@H](O)[C@H]6NC(=O)CCCCC(=O)O)CC[C@]5(C)[C@H]4CC[C@]3(C)[C@H]1[C@@H]2C`: the IC50 in the assay with SK-N-SH [1] is 16.3 µM; in the assay on MCF7 [2] it was 11.3 µM; in the assay on HeLa it was above 20 µM.

`C[C@@H]1CC[C@@]2(OC1)O[C@H]1C[C@H]3[C@@H]4CC=C5C[C@@H](O[C@@H]6O[C@H](CO)[C@@H](O)[C@H](O)[C@H]6NC(=O)CCC(=O)O)CC[C@]5(C)[C@H]4CC[C@]3(C)[C@H]1[C@@H]2C`: the IC50 was 14.1 µM in the assay on SK-N-SH [1], 22 µM with MCF7 [2] and 13.9 µM in the assay with HeLa.

Turning to `C[C@@H]1CC[C@@]2(OC1)O[C@H]1C[C@H]3[C@@H]4CC=C5C[C@@H](O[C@@H]6O[C@H](CO)[C@@H](O)[C@H](O)[C@H]6NC(=O)CCCCC6CCSS6)CC[C@]5(C)[C@H]4CC[C@]3(C)[C@H]1[C@@H]2C` (stereo partly drawn) [ALPHA LIPOYL], the IC50 in the assay on SK-N-SH [1] was determined as 4.8 µM; in the assay on MCF7 [2] it was 6.9 µM; with HeLa, 7.3 µM.

Take `C[C@@H]1CC[C@@]2(OC1)O[C@H]1C[C@H]3[C@@H]4CC=C5C[C@@H](O[C@@H]6O[C@H](CO)[C@@H](O)[C@H](O)[C@H]6NC(=O)c6ccccc6)CC[C@]5(C)[C@H]4CC[C@]3(C)[C@H]1[C@@H]2C`: the IC50 in the assay on SK-N-SH [1] is 14.9 µM; in the assay on MCF7 [2], 19.4 µM; in the assay with HeLa, 18 µM. Besides, the result in the assay on SK-N-SH [3] and in the assay on MCF7 [4] was Active.
